This note sets out measurements from ChEMBL document CHEMBL1156049, “Potent biphenyl- and 3-phenyl pyridine-based inhibitors of acetyl-CoA carboxylase” (Bioorg Med Chem Lett, 2009).

pIC50: −log10 of the molar value.

The term pIC50 denotes the IC50 on a negative log10 scale, so that one unit is a factor of ten.

In one experiment the target is Acetyl-CoA carboxylase 1 (Homo sapiens, UniProt Q13085). Kind of experiment: Inhibition of human recombinant ACC 1 expressed in baculovirus expression system by FAS-coupled assay. Summed up:
(§1)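 Recombinant human ACC1 or ACC2 (baculovirus-expressed, purified), 2-4.5 nM, preincubated 10 min with compound in DMSO and FAS (1 µg/assay) in 50 mM HEPES pH 7.5, 10 mM sodium citrate, 20 mM MgCl2, 6 mM NaHCO3. Substrate mix then added: 2.4 µM [3H]acetyl-CoA, 47.6 µM acetyl-CoA, 100 µM NADPH, 0.125 mM ATP. Run 30 min at room temperature, stopped with EDTA. [3H]palmitic acid counted on phospholipid FlashPlate. IC50 averaged from 2–4 experiments.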

The target of a further experiment is Acetyl-CoA carboxylase 2 (Homo sapiens, UniProt O00763). Kind of experiment: Inhibition of human recombinant ACC 2 expressed in baculovirus expression system by FAS-coupled assay. Summed up: as §1
For experiment [1], the species on record is Homo sapiens. Description: Selectivity ratio of IC50 for human ACC 1 to IC50 for human ACC 2.
For experiment [2], the species on record is Homo sapiens. Description: Selectivity ratio of IC50 for human ACC 2 to IC50 for human ACC 1.

Acetyl-CoA carboxylase 2, sequence (O00763 whole entry): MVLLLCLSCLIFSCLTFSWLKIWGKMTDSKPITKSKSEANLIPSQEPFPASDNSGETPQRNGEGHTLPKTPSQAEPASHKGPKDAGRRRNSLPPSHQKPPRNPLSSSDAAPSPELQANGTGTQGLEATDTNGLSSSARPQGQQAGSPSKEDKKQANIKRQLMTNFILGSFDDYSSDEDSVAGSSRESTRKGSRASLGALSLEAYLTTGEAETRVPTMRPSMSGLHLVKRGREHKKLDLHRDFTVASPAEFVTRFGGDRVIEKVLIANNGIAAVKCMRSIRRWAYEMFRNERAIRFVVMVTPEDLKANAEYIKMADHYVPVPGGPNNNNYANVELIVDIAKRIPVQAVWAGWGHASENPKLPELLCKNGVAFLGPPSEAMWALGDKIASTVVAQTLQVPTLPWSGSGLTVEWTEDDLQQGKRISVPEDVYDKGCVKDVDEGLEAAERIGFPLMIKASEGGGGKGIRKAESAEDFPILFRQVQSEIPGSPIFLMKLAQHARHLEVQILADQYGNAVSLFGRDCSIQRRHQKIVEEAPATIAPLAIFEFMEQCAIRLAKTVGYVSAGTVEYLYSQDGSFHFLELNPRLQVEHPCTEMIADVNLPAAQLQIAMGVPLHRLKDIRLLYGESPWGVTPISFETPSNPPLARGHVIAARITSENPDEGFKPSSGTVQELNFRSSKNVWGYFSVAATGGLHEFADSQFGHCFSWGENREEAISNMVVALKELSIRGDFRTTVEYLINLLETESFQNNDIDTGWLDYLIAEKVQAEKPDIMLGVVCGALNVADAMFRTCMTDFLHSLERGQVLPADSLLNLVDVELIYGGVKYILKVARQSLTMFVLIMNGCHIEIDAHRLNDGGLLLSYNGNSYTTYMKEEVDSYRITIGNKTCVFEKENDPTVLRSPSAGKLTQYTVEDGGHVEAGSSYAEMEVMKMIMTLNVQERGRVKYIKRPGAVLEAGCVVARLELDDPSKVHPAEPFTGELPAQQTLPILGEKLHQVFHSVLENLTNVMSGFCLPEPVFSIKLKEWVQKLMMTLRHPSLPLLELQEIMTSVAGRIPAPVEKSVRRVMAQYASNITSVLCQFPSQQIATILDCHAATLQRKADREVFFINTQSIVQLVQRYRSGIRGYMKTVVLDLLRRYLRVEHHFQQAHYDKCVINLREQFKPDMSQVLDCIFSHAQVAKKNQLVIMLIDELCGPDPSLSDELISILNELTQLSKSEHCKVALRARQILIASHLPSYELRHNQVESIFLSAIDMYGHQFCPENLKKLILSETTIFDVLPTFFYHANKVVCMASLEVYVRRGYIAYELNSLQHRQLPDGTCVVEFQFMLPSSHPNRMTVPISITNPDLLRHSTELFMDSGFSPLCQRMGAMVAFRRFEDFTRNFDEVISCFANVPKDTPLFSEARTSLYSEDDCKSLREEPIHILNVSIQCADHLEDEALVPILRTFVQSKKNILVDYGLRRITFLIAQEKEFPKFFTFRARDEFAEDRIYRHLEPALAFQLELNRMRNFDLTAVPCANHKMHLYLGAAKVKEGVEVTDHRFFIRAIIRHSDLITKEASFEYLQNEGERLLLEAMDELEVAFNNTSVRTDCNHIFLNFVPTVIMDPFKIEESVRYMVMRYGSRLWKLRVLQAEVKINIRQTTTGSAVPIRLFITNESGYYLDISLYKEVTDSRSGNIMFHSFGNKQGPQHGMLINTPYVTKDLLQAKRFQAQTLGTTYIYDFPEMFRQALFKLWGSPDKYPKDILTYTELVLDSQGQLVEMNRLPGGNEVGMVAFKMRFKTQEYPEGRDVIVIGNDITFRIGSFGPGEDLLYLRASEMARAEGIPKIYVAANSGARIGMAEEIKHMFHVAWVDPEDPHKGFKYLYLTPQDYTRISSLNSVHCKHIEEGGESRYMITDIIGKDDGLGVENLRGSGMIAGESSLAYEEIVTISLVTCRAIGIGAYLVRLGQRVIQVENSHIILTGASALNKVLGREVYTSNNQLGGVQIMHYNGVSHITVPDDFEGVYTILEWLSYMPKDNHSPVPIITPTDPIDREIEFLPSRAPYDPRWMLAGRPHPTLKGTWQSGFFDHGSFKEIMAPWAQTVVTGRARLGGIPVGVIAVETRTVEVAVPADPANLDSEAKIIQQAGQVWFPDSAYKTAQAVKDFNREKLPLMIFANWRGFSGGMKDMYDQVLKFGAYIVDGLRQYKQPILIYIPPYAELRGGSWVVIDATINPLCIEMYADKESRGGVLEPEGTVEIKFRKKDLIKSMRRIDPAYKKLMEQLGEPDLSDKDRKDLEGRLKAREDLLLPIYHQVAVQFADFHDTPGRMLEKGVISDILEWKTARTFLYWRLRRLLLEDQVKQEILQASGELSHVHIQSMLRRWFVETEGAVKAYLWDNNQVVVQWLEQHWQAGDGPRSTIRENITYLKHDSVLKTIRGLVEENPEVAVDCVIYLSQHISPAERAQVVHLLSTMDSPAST

With `CCCOc1ccc(Oc2ccc(-c3ccc(C(C)NC(=O)CCC)cc3)cc2)cc1` (stereo unspecified), the figures for the pIC50 at Acetyl-CoA carboxylase 1 and at Acetyl-CoA carboxylase 2 were 5.56 and under 4.52, respectively.

For `CC(=O)NC(C)c1ccc(-c2ccc(Oc3ccc(OC(C)C)cc3)cc2)cc1` (stereo unspecified), the pIC50 at Acetyl-CoA carboxylase 1 is 7.77; at Acetyl-CoA carboxylase 2, 7.48.

For the compound `CCCOc1ccc(Oc2ccc(-c3ccc(C(C)NC(=O)CC)cc3)cn2)cc1` (stereo unspecified), the pIC50 on Acetyl-CoA carboxylase 1 is 7.16; at Acetyl-CoA carboxylase 2 it was 7.46. For the same compound, the Selectivity ratio in the experiment listed under Homo sapiens [1] is 2.

Turning to `CCCOc1ccc(Oc2ccc(-c3ccc(C(C)NC(=O)OCC)cc3)cn2)cc1` (stereo unspecified), the pIC50 on Acetyl-CoA carboxylase 1 is 5.09; at Acetyl-CoA carboxylase 2, 6.64.

In the case of `CCCOc1ccc(Oc2ccc(-c3ccc([C@@H](C)NC(C)=O)cc3)cn2)cc1`, the results for the pIC50 at Acetyl-CoA carboxylase 1 and at Acetyl-CoA carboxylase 2 were under 4.52 and 6.11, respectively.

Consider `CCCOc1ccc(Oc2ccc(-c3ccc(C(C)NC(=O)CC)cc3)cc2)cc1` (stereo unspecified), for which the figures for the pIC50 at Acetyl-CoA carboxylase 1 and at Acetyl-CoA carboxylase 2 were 7.33 and 6.69, respectively.

`CC(=O)NC(C)c1ccc(-c2ccc(Oc3ccc(OC(C)C)cc3)cc2C)cc1` (stereo unspecified): the pIC50 on Acetyl-CoA carboxylase 1 was 7.80; on Acetyl-CoA carboxylase 2 it was 7.46.

As to `CCCCC(=O)NC(C)c1ccc(-c2ccc(Oc3ccc(OCCC)cc3)nc2)cc1` (stereo unspecified), the pIC50 at Acetyl-CoA carboxylase 1 was under 4.52; on Acetyl-CoA carboxylase 2 it was 5.82.

Consider `CCCOc1ccc(Oc2ccc(-c3ccc(C(C)NC(=O)COC)cc3)cn2)cc1` (stereo unspecified), for which the pIC50 on Acetyl-CoA carboxylase 1 was under 4.52; at Acetyl-CoA carboxylase 2, 6.06.

As for `CCCOc1ccc(Oc2ccc(-c3ccc(C(C)NC(=O)C(C)C)cc3)cc2)cc1` (stereo unspecified), the pIC50 is 6.73 at Acetyl-CoA carboxylase 1 and 6.67 on Acetyl-CoA carboxylase 2.

Turning to `CCCOc1ccc(Oc2ccc(-c3ccc([C@H](C)NC(C)=O)cc3)cn2)cc1`, the pIC50 at Acetyl-CoA carboxylase 1 was 7.46; on Acetyl-CoA carboxylase 2, 8.10.

Take `CC(=O)NC(C)c1ccc(-c2ccc(Oc3ccc(OCc4ccccc4)cc3)nc2)cc1` (stereo unspecified): the pIC50 is 7.24 at Acetyl-CoA carboxylase 1 and 6.93 at Acetyl-CoA carboxylase 2.

For the compound `CCOc1ccc(Oc2ccc(-c3ccc(C(C)NC(C)=O)cc3)cc2)cc1` (stereo unspecified), the figures for the pIC50 on Acetyl-CoA carboxylase 1 and on Acetyl-CoA carboxylase 2 were 5.79 and 6.92, respectively. Also, the Selectivity ratio in the experiment listed under Homo sapiens [1] was found to be 14.

On to `CC(=O)NC(C)c1ccc(-c2ccc(Oc3ccc(OCc4ccccc4)cc3)cc2)cc1` (stereo unspecified), for which the negative-log IC50 (pIC50) on Acetyl-CoA carboxylase 1 and on Acetyl-CoA carboxylase 2 was under 4.52 each time.

For the compound `CCOc1cccc(Oc2ccc(-c3ccc(C(C)NC(C)=O)cc3)cc2)c1` (stereo unspecified), the pIC50 at Acetyl-CoA carboxylase 1 was 5.07; on Acetyl-CoA carboxylase 2, 6.99. Further, the Selectivity ratio in the experiment listed under Homo sapiens [1] is 84.

For `CCCOc1ccc(Oc2ccc(-c3ccc(C(C)NC(=O)OCC)cc3)cc2)cc1` (stereo unspecified), the pIC50 at Acetyl-CoA carboxylase 1 was under 4.52; at Acetyl-CoA carboxylase 2 it was 5.51.

Consider `CC(=O)NC(C)c1ccc(-c2ccc(Oc3cccc(Oc4ccccc4)c3)nc2)cc1` (stereo unspecified), for which the pIC50 at Acetyl-CoA carboxylase 1 is 7.31; on Acetyl-CoA carboxylase 2 it was 7.49.

For the compound `CC(=O)NC(C)c1ccc(-c2ccc(Oc3cccc(Oc4ccccc4)c3)cc2)cc1` (stereo unspecified), the pIC50 on Acetyl-CoA carboxylase 1 was 7.39; at Acetyl-CoA carboxylase 2, 7.80.

Consider `CCCOc1cccc(Oc2ccc(-c3ccc(C(C)NC(=O)c4cn[nH]c4)cc3)cc2)c1` (stereo unspecified), for which the pIC50 on Acetyl-CoA carboxylase 1 was 7.44; at Acetyl-CoA carboxylase 2, 6.22. In the experiment listed under Homo sapiens [2], the Selectivity ratio is 17.

With `CCCOc1ccc(Oc2ccc(-c3ccc(C(C)NC(=O)C(C)C)cc3)cn2)cc1` (stereo unspecified), the pIC50 at Acetyl-CoA carboxylase 1 is 6.35; on Acetyl-CoA carboxylase 2, 6.81.

Regarding `CCOc1ccc(Oc2ccc(-c3ccc(C(C)NC(C)=O)cc3)cn2)cc1` (stereo unspecified), the pIC50 at Acetyl-CoA carboxylase 1 was under 4.52; on Acetyl-CoA carboxylase 2 it was 6.56. For the same compound, the Selectivity ratio in the experiment listed under Homo sapiens [1] was over 100.

`CC(=O)NC(C)c1ccc(-c2ccc(Oc3ccc(OC(C)C)cc3)cc2C)c(C)c1` (stereo unspecified): the results for the pIC50 on Acetyl-CoA carboxylase 1 and at Acetyl-CoA carboxylase 2 were 6.23 and 7.06, respectively.

As for `CCCOc1ccc(Oc2ccc(-c3ccc(C(C)NC(=O)CCC)cc3)cn2)cc1` (stereo unspecified), the negative-log IC50 (pIC50) at Acetyl-CoA carboxylase 1 was 5.38; at Acetyl-CoA carboxylase 2 it was 6.31.

For the compound `CCCOc1ccc(Oc2ccc(-c3ccc(C(C)NC(C)=O)cc3)cc2)cc1` (stereo unspecified), the pIC50 was 7.77 on Acetyl-CoA carboxylase 1 and 7.85 at Acetyl-CoA carboxylase 2.

Take `CC(=O)NC(C)c1ccc(-c2ccc(Oc3ccc(-c4c(O)ccc5c4CCCC5)cc3)cc2)cc1` (stereo unspecified): the pIC50 on Acetyl-CoA carboxylase 1 is 6.85; at Acetyl-CoA carboxylase 2, 6.57.

`CCCOc1ccc(Oc2ccc(-c3ccc(C(C)NC(=O)c4cn[nH]c4)cc3)cn2)cc1` (stereo unspecified): the values for the pIC50 on Acetyl-CoA carboxylase 1 and at Acetyl-CoA carboxylase 2 were under 4.52 and 5.60, respectively.

As for `CC(=O)NC(C)c1ccc(-c2ccc(Oc3ccc(OC(C)C)cc3)cc2)c(C)c1` (stereo unspecified), the pIC50 on Acetyl-CoA carboxylase 1 is 5.60; on Acetyl-CoA carboxylase 2, 6.52.

Consider `COc1cccc(Oc2ccc(-c3ccc(C(C)NC(C)=O)cc3)cc2)c1` (stereo unspecified), for which the pIC50 at Acetyl-CoA carboxylase 1 is under 4.52; at Acetyl-CoA carboxylase 2, 6.43. For the same compound, the Selectivity ratio in the experiment filed under Homo sapiens [1] is over 80.

On to `CCCOc1cccc(Oc2ccc(-c3ccc(C(C)NC(C)=O)cc3)cc2)c1` (stereo unspecified), for which the pIC50 is 7.89 at Acetyl-CoA carboxylase 1 and 7.92 on Acetyl-CoA carboxylase 2.

`CC(=O)NC(C)c1ccc(-c2ccc(Oc3ccc(Oc4ccccc4)cc3)cc2)cc1` (stereo unspecified): the results for the pIC50 at Acetyl-CoA carboxylase 1 and at Acetyl-CoA carboxylase 2 were 7.85 and 8.15, respectively.

As for `CCCOc1ccc(Oc2ccc(-c3ccc(C(C)NC(=O)C4CC4)cc3)cn2)cc1` (stereo unspecified), the figures for the pIC50 at Acetyl-CoA carboxylase 1 and on Acetyl-CoA carboxylase 2 were 6.50 and 6.85, respectively.

As for `CCCOc1ccc(Oc2ccc(-c3ccc(C(C)NC(=O)C4CC4)cc3)cc2)cc1` (stereo unspecified), the pIC50 at Acetyl-CoA carboxylase 1 is 6.53; at Acetyl-CoA carboxylase 2 it was 6.26.

With `CCCCC(=O)NC(C)c1ccc(-c2ccc(Oc3ccc(OCCC)cc3)cc2)cc1` (stereo unspecified), the pIC50 on Acetyl-CoA carboxylase 1 and on Acetyl-CoA carboxylase 2 was under 4.52 in each case.

Turning to `CC(=O)NC(C)c1ccc(-c2ccc(Oc3ccc(Cc4ccccc4)cc3)cc2)cc1` (stereo unspecified), the pIC50 at Acetyl-CoA carboxylase 1 is 7.41; at Acetyl-CoA carboxylase 2, 6.02. The Selectivity ratio in the experiment filed under Homo sapiens [2] worked out at 24.

`CCCc1ccc(Oc2ccc(-c3ccc(C(C)NC(C)=O)cc3)cc2)cc1` (stereo unspecified): the values for the pIC50 on Acetyl-CoA carboxylase 1 and at Acetyl-CoA carboxylase 2 were 7.09 and 6.94, respectively.

`COCCc1ccc(Oc2ccc(-c3ccc(C(C)NC(C)=O)cc3)cc2)cc1` (stereo unspecified): the values for the pIC50 on Acetyl-CoA carboxylase 1 and on Acetyl-CoA carboxylase 2 were 7.05 and under 4.52, respectively. Further, the Selectivity ratio in the experiment filed under Homo sapiens [2] is over 300.

Regarding `CCCOc1ccc(Oc2ccc(-c3ccc(C(C)NC(=O)C(C)O)cc3)cc2)cc1` (racemic), the pIC50 on Acetyl-CoA carboxylase 1 is 5.69; on Acetyl-CoA carboxylase 2, 5.74.

On to `CC(=O)NC(C)c1ccc(-c2ccc(Oc3ccc(C(=O)c4ccccc4)cc3)cc2)cc1` (stereo unspecified), for which the pIC50 was 7.46 on Acetyl-CoA carboxylase 1 and 6.95 at Acetyl-CoA carboxylase 2.

As for `CCCOc1ccc(Oc2ccc(-c3ccc(C(C)NC(=O)COC)cc3)cc2)cc1` (stereo unspecified), the values for the pIC50 at Acetyl-CoA carboxylase 1 and at Acetyl-CoA carboxylase 2 were 6.12 and 6.14, respectively.

With `CCCOc1ccc(Oc2ccc(-c3ccc(C(C)NC(C)=O)cc3)cn2)cc1` (stereo unspecified), the negative logarithm of the IC50 (pIC50) was 6.96 on Acetyl-CoA carboxylase 1 and 7.74 on Acetyl-CoA carboxylase 2. The Selectivity ratio in the experiment filed under Homo sapiens [1] was determined as 6.

Turning to `CC(=O)NC(C)c1ccc(-c2ccc(Oc3ccc(OC(C)C)cc3)nc2)cc1` (stereo unspecified), the values for the negative logarithm of the IC50 (pIC50) on Acetyl-CoA carboxylase 1 and at Acetyl-CoA carboxylase 2 were 6.38 and 7.03, respectively.
